molecular target: Mu-type opioid receptor (Homo sapiens, UniProt P35372); test: Displacement of [3H]-DAMGO from human MOR receptor expressed in HEK293T cell membrane assessed as inhibition constant incubated for 60 mins by MicroBeta scintillation counting method; format: cell membranes; details: not given
Method in brief: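 HEK293 cells stably expressing human MOR, grown in DMEM with 10% FBS and hygromycin B; membranes prepared from confluent cells. Binding buffer 50 mM Tris, 5 mM MgCl2, pH 7.4. Nonspecific binding with 10 μM naloxone. 60 min at RT, then GF/C filtration.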

Sequence of Mu-type opioid receptor (Homo sapiens, UniProt P35372) (P35372 whole entry): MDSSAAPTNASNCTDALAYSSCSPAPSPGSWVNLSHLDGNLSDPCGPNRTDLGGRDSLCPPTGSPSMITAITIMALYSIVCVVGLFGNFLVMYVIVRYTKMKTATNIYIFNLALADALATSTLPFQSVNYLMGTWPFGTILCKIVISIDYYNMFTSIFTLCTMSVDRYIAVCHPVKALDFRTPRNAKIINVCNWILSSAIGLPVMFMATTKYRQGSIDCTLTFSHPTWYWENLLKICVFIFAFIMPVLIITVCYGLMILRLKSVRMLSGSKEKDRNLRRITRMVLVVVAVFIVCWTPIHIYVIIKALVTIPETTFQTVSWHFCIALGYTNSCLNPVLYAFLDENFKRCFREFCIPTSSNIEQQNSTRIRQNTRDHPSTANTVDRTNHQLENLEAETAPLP

Row | Ki [nM] | SMILES
1 | 791 | CN(C)C(=O)C(CCN1C[C@H](O)C[C@H]1C(=O)NCCCCN1CCN(c2cccc(C(F)(F)F)n2)CC1)(c1ccccc1)c1ccccc1
2 | 1750 | Clc1cccc(N2CCN(CCCOC3(c4ccccn4)CCOCC3)CC2)c1Cl
3 | 540 | CCC1(CC)CC(OCCCNCc2cccc(Cl)c2Cl)(c2ccccn2)CCO1 (stereo unspecified)
4 | 745 | CCC1(CC)CC(OCCCN2CCN(c3cccc(C(F)(F)F)n3)CC2)(c2ccccn2)CCO1 (stereo unspecified)
5 | 1460 | Clc1cccc(N2CCN(CCCCNCCC3(c4ccccn4)CCOCC3)CC2)c1Cl

Row | SMILES | Ki [nM]
6 | CN(C)C(=O)C(CCN1CCN(c2cccc(C(F)(F)F)n2)CC1)(c1ccccc1)c1ccccc1 | 1.23
7 | CC1CCC(CN2CCN(c3cccc(Cl)c3Cl)CC2)CN1CCC(C(=O)N(C)C)(c1ccccc1)c1ccccc1 (stereo unspecified) | 867
8 | COc1ccccc1[C@@H]1C[C@H]1NCCC(C(=O)N(C)C)(c1ccccc1)c1ccccc1 (relative stereo) | 55.2
9 | Clc1ccc([C@@H]2C[C@H]2NCCC2(c3ccccn3)CCOC3(CCCC3)C2)cc1 (relative stereo) | 85.2

molecular target: D(2) dopamine receptor (Homo sapiens, UniProt P14416); test: Displacement of [3H]N-methylspiperone from human D2L receptor expressed in HEK293T cell membrane assessed as inhibition constant incubated for 60 mins by MicroBeta scintillation counting method; format: cell membranes; details: not given
Sequence (P14416 whole entry): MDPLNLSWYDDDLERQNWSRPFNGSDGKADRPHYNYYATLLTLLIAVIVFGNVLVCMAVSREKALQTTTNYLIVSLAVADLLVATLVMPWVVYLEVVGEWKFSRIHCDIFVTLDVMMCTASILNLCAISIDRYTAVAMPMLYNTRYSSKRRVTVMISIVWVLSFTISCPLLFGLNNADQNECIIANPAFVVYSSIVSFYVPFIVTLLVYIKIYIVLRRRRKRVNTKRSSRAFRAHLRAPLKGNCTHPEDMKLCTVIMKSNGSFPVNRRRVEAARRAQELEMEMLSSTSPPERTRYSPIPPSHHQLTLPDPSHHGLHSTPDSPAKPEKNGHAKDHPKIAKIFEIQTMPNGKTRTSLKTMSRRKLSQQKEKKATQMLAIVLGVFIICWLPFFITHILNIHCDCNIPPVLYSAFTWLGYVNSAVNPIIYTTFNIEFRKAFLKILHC

Row | SMILES | Ki [nM]
10 | CC1CCC(CN2CCN(c3cccc(Cl)c3Cl)CC2)CN1CCC(C(=O)N(C)C)(c1ccccc1)c1ccccc1 (stereo unspecified) | 146
11 | Clc1ccc([C@@H]2C[C@H]2NCCC2(c3ccccn3)CCOC3(CCCC3)C2)cc1 (relative stereo) | 5520
12 | CCC1(CC)CC(OCCCNCc2cccc(Cl)c2Cl)(c2ccccn2)CCO1 (stereo unspecified) | 13400
13 | CCC1(CC)CC(OCCCN2CCN(c3cccc(C(F)(F)F)n3)CC2)(c2ccccn2)CCO1 (stereo unspecified) | 1240

molecular target: T1, D(3) dopamine receptor (Homo sapiens, UniProt P35462); test: Displacement of [3H]N-methylspiperone from human D3R receptor expressed in HEK293T cell membrane assessed as inhibition constant incubated for 60 mins by MicroBeta scintillation counting method; format: cell membranes; details: not given
T1 sequence (P35462 whole entry): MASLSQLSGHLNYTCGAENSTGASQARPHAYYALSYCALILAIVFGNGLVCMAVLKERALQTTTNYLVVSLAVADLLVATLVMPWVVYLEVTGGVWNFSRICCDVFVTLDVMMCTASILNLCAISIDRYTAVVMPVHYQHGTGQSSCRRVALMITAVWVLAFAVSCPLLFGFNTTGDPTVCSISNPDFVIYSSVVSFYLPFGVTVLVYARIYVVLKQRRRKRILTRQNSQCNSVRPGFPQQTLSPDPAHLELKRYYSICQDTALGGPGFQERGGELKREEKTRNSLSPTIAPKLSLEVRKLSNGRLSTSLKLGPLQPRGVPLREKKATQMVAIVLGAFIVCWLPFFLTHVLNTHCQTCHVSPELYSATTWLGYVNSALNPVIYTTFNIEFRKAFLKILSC

Row | SMILES | Ki [nM]
14 | CC1CCC(CN2CCN(c3cccc(Cl)c3Cl)CC2)CN1CCC(C(=O)N(C)C)(c1ccccc1)c1ccccc1 (stereo unspecified) | 309
15 | Clc1ccc([C@@H]2C[C@H]2NCCC2(c3ccccn3)CCOC3(CCCC3)C2)cc1 (relative stereo) | 361
16 | CCC1(CC)CC(OCCCNCc2cccc(Cl)c2Cl)(c2ccccn2)CCO1 (stereo unspecified) | 1180

molecular target: T2, Mu-type opioid receptor (Mus musculus, UniProt P42866); test: Agonist activity at Rluc8 fused mouse MOR transfected in HEK293T cells assessed as Nb33 recruitment using coelenterazine as substrate incubated for 40 mins by BRET assay; format: functional, cell-based; details: not given
Method in brief: (§1)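 HEK293T cells transiently transfected with BRET sensors (DNA:PEI 1:6), plated into poly-D-lysine plates and assayed 48 h post-transfection. Cells washed and held in D-PBS 30 min at 37 °C. Coelenterazine h 5 μM final; ligands 10 μM to 0.01 nM. At least three independent experiments in duplicate.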

T2 sequence (P42866 whole entry, the tested form may be a part): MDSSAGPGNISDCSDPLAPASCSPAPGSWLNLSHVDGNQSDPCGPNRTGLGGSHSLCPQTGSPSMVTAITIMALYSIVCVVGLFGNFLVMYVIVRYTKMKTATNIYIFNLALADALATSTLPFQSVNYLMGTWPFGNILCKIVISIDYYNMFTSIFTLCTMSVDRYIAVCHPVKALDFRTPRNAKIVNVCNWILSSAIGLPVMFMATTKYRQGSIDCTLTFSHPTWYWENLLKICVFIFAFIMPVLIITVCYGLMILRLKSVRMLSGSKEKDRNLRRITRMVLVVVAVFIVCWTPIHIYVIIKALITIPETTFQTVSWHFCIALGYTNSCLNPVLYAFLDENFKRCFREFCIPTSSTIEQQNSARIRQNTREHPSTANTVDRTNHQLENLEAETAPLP

Row | SMILES | EC50 [nM]
17 | Clc1ccc([C@@H]2C[C@H]2NCCC2(c3ccccn3)CCOC3(CCCC3)C2)cc1 (relative stereo) | 406

molecular target: Mu-type opioid receptor (Mus musculus) (UniProt P42866); test: Agonist activity at Rluc8 fused mouse MOR transfected in HEK293T cells assessed as Nb33 recruitment at 10 uM using coelenterazine as substrate incubated for 40 mins by BRET assay relative to control; format: functional, cell-based; details: not given
Method in brief: (§2)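 HEK293T cells transiently transfected with BRET sensors (DNA:PEI 1:6), plated into poly-D-lysine plates and assayed 48 h post-transfection. Cells washed and held in D-PBS 30 min at 37 °C. Coelenterazine h 5 μM final; ligands 10 μM to 0.01 nM. […] At least three independent experiments in duplicate.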

Sequence of Mu-type opioid receptor (Mus musculus) (P42866 whole entry, the tested form may be a part): as above

Row | SMILES | Emax [%]
18 | Clc1ccc([C@@H]2C[C@H]2NCCC2(c3ccccn3)CCOC3(CCCC3)C2)cc1 (relative stereo) | 24.9

molecular target: T2, Mu-type opioid receptor; test: (§3) Partial agonist activity at SNAP-tagged mouse MOR transfected in HEK293T cells coexpressing wild type Galpha-i2, venus-tagged Gbeta-1 (156 to 239 residues), venus-tagged Ggamma2 (1 to 155 residues) and Rluc8 fused masGRK3ct assessed as Galpha-i2 activation using coelenterazine as substrate incubated for 40 mins by BRET based GPA assay; format: functional, cell-based; details: not given; method in brief: as §1

Row | EC50 [nM] | SMILES
19 | 470 | CN(C)C(=O)C(CCN1C[C@H](O)C[C@H]1C(=O)NCCCCN1CCN(c2cccc(C(F)(F)F)n2)CC1)(c1ccccc1)c1ccccc1

molecular target: T2, Mu-type opioid receptor; test: as §3, with “Agonist” for “Partial agonist”; format: functional, cell-based; details: read-out: EC50; method in brief: as §1

Row | SMILES | EC50 [nM]
20 | Clc1ccc([C@@H]2C[C@H]2NCCC2(c3ccccn3)CCOC3(CCCC3)C2)cc1 (relative stereo) | 73.4

same assay, conditions: read-out: pEC50 (converted)

Row | SMILES | EC50 [nM]
21 | Clc1ccc([C@@H]2C[C@H]2NCCC2(c3ccccn3)CCOC3(CCCC3)C2)cc1 (relative stereo) | 72.4

molecular target: Mu-type opioid receptor (Mus musculus) (UniProt P42866); test: as §3, with “Agonist” for “Partial agonist”, “activation at 10 uM” for “activation”, “assay relative to control” for “assay”; format: functional, cell-based; details: filed as agonist; method in brief: as §2

Row | SMILES | Emax [%]
22 | Clc1ccc([C@@H]2C[C@H]2NCCC2(c3ccccn3)CCOC3(CCCC3)C2)cc1 (relative stereo) | 97.6

molecular target: T2, Mu-type opioid receptor; test: Agonist activity at Rluc8 fused mouse MOR transfected in HEK293T cells coexpressing wild type GRK2 assessed as arrestin-3 recruitment using coelenterazine as substrate incubated for 40 mins by BRET assay; format: functional, cell-based; details: not given; method in brief: as §1

Row | SMILES | EC50 [nM]
23 | Clc1ccc([C@@H]2C[C@H]2NCCC2(c3ccccn3)CCOC3(CCCC3)C2)cc1 (relative stereo) | 261

molecular target: Mu-type opioid receptor (Mus musculus) (UniProt P42866); test: Agonist activity at Rluc8 fused mouse MOR transfected in HEK293T cells coexpressing wild type GRK2 assessed as arrestin-3 recruitment at 10 uM using coelenterazine as substrate incubated for 40 mins by BRET assay relative to control; format: functional, cell-based; details: filed as agonist; method in brief: as §2

Row | SMILES | Emax [%]
24 | Clc1ccc([C@@H]2C[C@H]2NCCC2(c3ccccn3)CCOC3(CCCC3)C2)cc1 (relative stereo) | 51.3

molecular target: T1, D(3) dopamine receptor; test: as §3, with “Antagonist” for “Partial agonist”, “human D3R receptor” for “mouse MOR”, “Galpha-oA,” for “Galpha-i2,”, “Galpha-oA” for “Galpha-i2”, “mins in presence of quinpirole” for “mins”; format: functional, cell-based; details: not given

Row | SMILES | EC50 [nM] | IC50 [nM]
25 | Clc1ccc([C@@H]2C[C@H]2NCCC2(c3ccccn3)CCOC3(CCCC3)C2)cc1 (relative stereo) | 271 | 269
